High-throughput results deposited in PubChem BioAssay by several laboratories.
Hits are enriched below; roughly 2.3% of the tested compounds scored in any of these assays.
CTSL1 counter – Fasciola hepatica cathepsin L1 inhibitors, primary screen, counter-screen for PFM18AAP inhibitor project, biochemical, QFRET, fluorogenic peptide substrate; recombinant F. hepatica cathepsin L1, Z-Leu-Arg-MCA fluorescence; inhibition, % at 5.96 µM; hit rate 0.49% among 300,000;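 active = inhibition above the mean of all tested compounds plus 3 SD, set per screening campaign, cut at about 17% in these data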;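 note: 0% = plate median of test compound wells and 100% = 1 µM Z-Phe-Ala-diazomethylketone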
UCH37 inh – inhibitors of human UCH37 deubiquitinase, primary screen, biochemical, Ub-AMC cleavage, fluorescence; inhibition, % (test concentration not listed); AID 588478, 2011; hit rate 0.33% among 330,000; purified proteasome/UCH37;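 active = mean inhibition over replicate wells above about 20%, limit read from the data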;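 note: 0% = compound-free wells with enzyme and 100% = wells lacking proteasome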
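Reagent: Ub-AMC substrate; assay system: Proteasome-associated human UCH37 deubiquitinase; controls: no-proteasome and no-compound wells; read-out: % inhibition of Ub-AMC cleavage fluorescence; timing: 30 min preincubation with enzyme, 25 min cleavage at room temperature; signal: AMC fluorescence from Ub-AMC cleavage, excitation 355 nm, emission 460 nm; buffer or medium: Tris-HCl pH 7.4 plus ovalbumin, ATP-MgCl2, DTT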
PP1 counter – PP1-alpha phosphatase inhibitors, primary screen, counter-screen for PP5 inhibitor project, biochemical, fluorescence, OMFP substrate, single point | Serine/threonine-protein phosphatase PP1-alpha catalytic subunit (Homo sapiens), P62136 | purified PP1alpha | inhibition, % at 6.7 µM | hit rate 0.9% among 320,000;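 active = inhibition above the mean inhibition of all tested compounds plus 3 SD, computed separately for each screening campaign, cut at about 15% in these data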
UBC13 polyUb – UBC13 polyubiquitin chain formation inhibitors, primary screen, biochemical, TR-FRET, uHTS; inhibition, % at 20 µM; AID 485273, 2010; Ubiquitin-conjugating enzyme E2 N (Homo sapiens), P61088; hit rate 0.47% among 330,000; in the data active = inhibition above about 45%, passing the limit was not always enough; inconclusive = no clear call, values can overlap the other calls
PP5 inh – PP5 phosphatase inhibitors, primary screen, biochemical, fluorescence | purified PP5c, OMFP substrate fluorescence | Serine/threonine-protein phosphatase 5 (Homo sapiens), P53041 | hit rate 0.18% among 320,000 | inhibition, % at 6.7 µM | AID 1987, 2009;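 active = inhibition above the campaign's mean inhibition across all tested compounds plus 3 SD, cut at about 9.5% in these data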;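 note: 0% = DMSO only and 100% = 100 µM cantharidin control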
Target sequence (P53041 whole entry, looked up): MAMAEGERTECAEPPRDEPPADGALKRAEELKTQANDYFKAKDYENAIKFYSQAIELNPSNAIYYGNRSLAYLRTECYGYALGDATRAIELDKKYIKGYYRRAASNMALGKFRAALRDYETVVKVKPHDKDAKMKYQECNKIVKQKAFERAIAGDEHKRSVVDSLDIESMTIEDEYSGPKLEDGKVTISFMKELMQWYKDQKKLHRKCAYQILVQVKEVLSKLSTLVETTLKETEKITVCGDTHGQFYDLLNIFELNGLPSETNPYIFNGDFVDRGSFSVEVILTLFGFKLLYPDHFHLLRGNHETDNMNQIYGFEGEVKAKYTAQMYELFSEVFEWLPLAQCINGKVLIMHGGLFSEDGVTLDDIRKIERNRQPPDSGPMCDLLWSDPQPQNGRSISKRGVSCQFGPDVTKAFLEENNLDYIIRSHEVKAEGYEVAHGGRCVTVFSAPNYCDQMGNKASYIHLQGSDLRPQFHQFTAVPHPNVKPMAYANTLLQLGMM
PREPL inhibitor – PREPL enzyme inhibitors, primary screen, biochemical, fluorescence polarization; inhibition, % at 5.96 µM; hit rate 0.68% among 320,000; Prolyl endopeptidase-like (Homo sapiens), Q4J6C6; AID 2751, 2010; recombinant PREPL, fluorescence polarization activity-based probe; in the data active = inhibition above about 43%;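 note: 0% = enzyme with DMSO and 100% = wells lacking enzyme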
Casp3 counter – CASP3 inhibitor validation, counterassay for project on UBE2N polyubiquitination blockers, biochemical, one dose; inhibition, % at 20 µM; hit rate 4% among 1,400; shares compounds with UBC13 polyUb; Recombinant caspase-3, Caspase-Glo 3/7 luminescence, 60 min;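 active = mean inhibition across replicates above about 26%, limit read from the data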;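 note: plate controls were DMSO with caspase-3 for no effect and DMSO wells lacking enzyme for full effect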
UBC13 conf – UBC13 polyubiquitination inhibitors, single-point retest, confirmation, biochemical, TR-FRET, single concentration; inhibition, % at 10 µM; AID 488859, 2010; shares compounds with UBC13 polyUb; hit rate 68% among 1,400; in the data active = inhibition above about 45%; inconclusive = no clear call, values can overlap the other calls
An asterisk follows results filed as active; i = inactive; ? = inconclusive; nt = no result given.

SMILES | CTSL1 counter | UCH37 inh | PP1 counter | UBC13 polyUb | PP5 inh | PREPL inhibitor | Casp3 counter | UBC13 conf
COc1ccc(C(=O)c2c(-c3ccc(OC)cc3)oc3ccc(-c4cc(OC)c(OC)c(OC)c4)cc23)cc1 | 4 | 0 | -3 | ? | -1 | 17 | nt | nt
Cn1nc(C(F)(F)F)c(C=NOC(=O)c2ccccc2)c1SCc1ccc(Cl)cc1 | nt | 6 | nt | nt | nt | nt | nt | nt
O=C(CNC(=O)c1ccc([N+](=O)[O-])cc1)NN=Cc1ccc(OC(=O)c2ccccc2)cc1 | nt | 3 | nt | nt | nt | nt | nt | nt
CCOc1cc(CNCCc2ccc(S(N)(=O)=O)cc2)ccc1OCc1ccc(Cl)cc1 | 0 | 2 | 6 | 58* | 3 | 17 | 8 | 66*
O=C(CCN1C(=O)c2cccc3cccc(c23)C1=O)NC1CCS(=O)(=O)C1 (stereo not drawn) | 3 | -113 | -4 | 2 | 1 | 1 | nt | nt
Cc1cc(C2N=C(N)Nc3nc4ccccc4n32)c(C)n1-c1ccccc1Cl (stereo not drawn) | 0 | 4 | 7 | 46* | 3 | -69 | -4 | 55*
C#CCNC(=O)C1=C[C@H](c2cn(C(C)=O)c3ccccc23)C[C@H](OCc2ccc(CO)cc2)O1 | -1 | 0 | -1 | 63* | 3 | 13 | -2 | 46*
CCN(CC(=O)Nc1ccccc1C(F)(F)F)C(=O)CCS(=O)(=O)c1ccc(Cl)cc1 | 0 | 0 | -7 | 5 | 0 | 40 | nt | nt
CCC(C)(C)NC(=O)CN(C(=O)c1snc(C(N)=O)c1N)c1ccc2nc(C)sc2c1 | 2 | -12 | 1 | 74* | 2 | 11 | 2 | 83*
C#CCOCCOCCOCCNc1nc(N2CCN(C(=O)[C@H]([C@@H](C)CC)n3cc([C@@H](N)Cc4ccc(O)cc4)nn3)CC2)nc(N2CCN(C(=O)[C@H]([C@@H](C)CC)n3cc([C@@H](N)CC(C)C)nn3)CC2)n1 | 9 | 1 | 4 | 68* | 0 | 3 | -3 | 41
CCOc1ccc2[nH]c(=O)c(CN(Cc3cccs3)C(CC)c3nnnn3C(C)(C)CC)cc2c1 (stereo not drawn) | nt | -14 | nt | nt | nt | nt | nt | nt
COc1cc(NC(=O)C2CCCN2S(=O)(=O)c2ccc3c(c2)CC(C)N3C(C)=O)cc(OC)c1 (stereo not drawn) | 5 | 4 | -10 | 2 | -6 | 10 | nt | nt
C#CCOCCOCCOCCNc1nc(N2CCOCC2)nc(N2CCN(C(=O)CCCCCCCCCCNC(=O)[C@@H]([C@H](C)CC)n3cc(CCCCCN)nn3)CC2)n1 | -3 | 4 | 11 | 70* | 0 | 15 | 2 | 64*
Cc1ccc(N(C(=O)c2snc(C(N)=O)c2N)C(C(=O)NC2CCCC2)c2ccco2)cc1 (stereo not drawn) | nt | -30 | nt | 80* | nt | nt | -4 | 92*
COc1ccc(NN=C(C#N)C(=O)NCCc2ccc(OC)c(OC)c2)cc1 | nt | 5 | nt | nt | nt | nt | nt | nt
O=C(CSc1nc2ccsc2c(=O)n1Cc1ccc(C(=O)O)cc1)NCc1ccco1 | 1 | 2 | 1 | 61* | -2 | -6 | 1 | 60*
COc1ccc2c(c1)[nH]c1c(=O)n(N=Cc3ccc(OC)c(COc4ccccn4)c3)cnc12 | nt | 6 | nt | nt | nt | nt | nt | nt
CC(Nc1n[nH]c(=O)[nH]c1=O)C(=O)NN=Cc1cccs1 (stereo not drawn) | nt | 2 | nt | nt | nt | nt | nt | nt
Cc1cccc2c1-c1sc(C(=O)NCCCN3CCC(C)CC3)cc1CO2 | 4 | i | 3 | 53* | 4 | 38 | 2 | 86*
CC(C)Oc1ccc(Cl)cc1Nc1nc(NCCO)nc(N2CCCC2)n1 | 2 | 1 | -2 | 60* | 6 | 10 | 8 | 34
COc1cccc2sc(N(CCCN(C)C)C(=O)c3sc4ccccc4c3Cl)nc12 | -1 | 7 | -3 | 45* | 2 | -56 | 2 | 69*
C=CCn1c(SCC(=O)N(CC)C2CCS(=O)(=O)C2)nnc1-c1ccccc1 (stereo not drawn) | nt | -2 | -5 | 54* | 0 | 6 | 2 | 53*
Cc1ccc2[nH]c(=O)c(NC(N)=S)nc2c1 | 0 | 9 | 0 | 71* | 1 | 17 | -2 | 85*
CCCOc1ccc(C=Nn2nnnc2N)cc1OC | nt | -17 | nt | nt | nt | nt | nt | nt
O=C(O)c1ccc(C=NNC(=O)c2ccc(CN3c4cccc5cccc(c45)S3(=O)=O)cc2)cc1 | nt | -91 | nt | nt | nt | nt | nt | nt
